ChEMBL document CHEMBL4373674, “Structural modification of azolylacryloyl derivatives yields a novel class of covalent modifiers of hemoglobin as potential antisickling agents” (Medchemcomm, 2019)
Calls of active or inactive are those of the source. The calls are words filed in the database; no cut-off is given here.

Experiments:
[1] = biological target: T1, Hemoglobin HbA (Homo sapiens) (UniProt P69905+P68871); assay: Drug reactivity against betacys93 in hemoglobin (unknown origin) assessed as betacys93-compound adduct formation at 2 mM incubated for 2 hrs by UPLC-MS analysis relative to control; assay type: protein-complex assay; settings: in the assay text read “by DTNB disulfide exchange assay” for “by UPLC-MS analysis”
T1 sequence (P68871 2-147 partner limits assumed): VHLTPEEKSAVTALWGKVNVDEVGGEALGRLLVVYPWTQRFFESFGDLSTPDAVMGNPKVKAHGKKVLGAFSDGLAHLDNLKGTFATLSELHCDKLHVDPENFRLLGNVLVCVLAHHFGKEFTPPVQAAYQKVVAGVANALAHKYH
T1 sequence (P69905 2-142 limits assumed): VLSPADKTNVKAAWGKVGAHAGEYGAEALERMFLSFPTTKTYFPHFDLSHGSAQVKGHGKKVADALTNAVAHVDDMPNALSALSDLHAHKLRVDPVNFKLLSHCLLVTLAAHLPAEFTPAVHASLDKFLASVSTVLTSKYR
Summary of the method: (§1)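 Hb (50 µM in PBS) was reacted with 2 mM compound (final) at room temperature for 2 h or 16 h. Hb was recovered by centrifugation and 10 kDa ultrafiltration, then washed. Samples were incubated in 0.1 M potassium phosphate pH 8.0 with DTNB for 1 h at 25 °C. Hb content was taken from A576 and free thiol from 2-nitrobenzoate at A412 (ε 14 150 M-1 cm-1). Values are the mean of quadruplicates ± SD. % adduct = 100 − available SH from two βCys93.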

[2] = biological target: T1, Hemoglobin HbA (Homo sapiens); assay: Drug reactivity against betacys93 in hemoglobin (unknown origin) assessed as free SH in betacys93 at 2 mM incubated for 16 hrs by UPLC-MS analysis relative to control; assay type: protein-complex assay; settings: in the assay text read “by DTNB disulfide exchange assay” for “by UPLC-MS analysis”; summary of the method: as §1
[3] = biological target: T1, Hemoglobin HbA (Homo sapiens); assay: Drug reactivity against betacys93 in hemoglobin (unknown origin) assessed as betacys93-compound adduct formation at 2 mM incubated for 16 hrs by UPLC-MS analysis relative to control; assay type: protein-complex assay; settings: in the assay text read “by DTNB disulfide exchange assay” for “by UPLC-MS analysis”; summary of the method: as §1
[4] = biological target: T1, Hemoglobin HbA (Homo sapiens); assay: Binding affinity to hemoglobin in whole blood (unknown origin) at 1 mM incubated for 2 hrs relative to control; assay type: tissue-based
Summary of the method: (§2)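 Normal human whole blood at 20% hematocrit was incubated with compound (1 mM and 2 mM final) for 2 h at 37 °C. Hb–O2 affinity was then measured from oxygen equilibrium curves. Runs were done at least in triplicate.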

[5] = biological target: T1, Hemoglobin HbA (Homo sapiens); assay: Binding affinity to hemoglobin in whole blood (unknown origin) at 2 mM incubated for 2 hrs relative to control; assay type: tissue-based; summary of the method: as §2
[6] = biological target: T1, Hemoglobin HbA (Homo sapiens); assay: Binding affinity to hemoglobin in whole blood (unknown origin) incubated for 2 hrs; assay type: tissue-based; summary of the method: as §2
[7] = biological target: T1, Hemoglobin HbA (Homo sapiens); assay: Binding affinity to hemoglobin in whole blood (unknown origin) at 2 mM incubated for 8 hrs; assay type: tissue-based
Summary of the method: (§3)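 Normal whole blood was incubated with 2 mM compound at 37 °C for up to 24 h. Aliquots taken at 1, 2, 4, 8 and 24 h were assessed by oxygen equilibrium curves, with DMSO as vehicle control.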

[8] = system: Erythrocyte; assay: Anti-sickling activity in RBC derived from patient homozygous SS at 2 mM […] by microscopic analysis relative to control; assay type: functional, Homo sapiens
[9] = Drug reactivity against cysteine in PBS buffer at 2 mM incubated for 3 hrs by UPLC-MS analysis relative to control
[10] = Drug reactivity against cysteine in PBS buffer assessed as assessed as cysteine-compound adduct formation at 2 mM incubated for 3 hrs by UPLC-MS analysis relative to control
[11] = biological target: T1, Hemoglobin HbA (Homo sapiens); assay: Binding affinity to hemoglobin in whole blood (unknown origin) at 2 mM incubated for 24 hrs; assay type: tissue-based; summary of the method: as §3
[12] = Acute toxicity in Swiss albino mouse assessed as mortality at 2000 mg/kg, po via gavage measured after 24 hrs by OECD 423 guideline based method; assay type: organism-based; settings: in vivo
Summary of the method: (§4)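 Male and female Swiss albino mice (22–27 g, 8–10 weeks) were held at about 23 °C on a 12 h light/dark cycle with free food and water. Dosing was a single oral gavage of a 10% suspension in water with 0.5% Tween 80. Groups of n = 3 received 2000 mg/kg (days 1 and 2) or 5000 mg/kg (day 3). Toxic signs and mortality were watched for 24 h.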

[13] = Acute toxicity in Swiss albino mouse assessed as mortality at 5000 mg/kg, po via gavage measured after 24 hrs by OECD 423 guideline based method; assay type: organism-based; settings: in vivo; summary of the method: as §4

O=C(O)CCCOc1ccc(C(=O)/C=C/c2ncc[nH]2)cc1Cl
Activity [1]: 11% | Activity [2]: 70% | Activity [3]: 30% | Activity [4]: 1.9% | Activity [5]: 4.5% | Activity [6]: Active | Activity [7]: Active | Activity [8]: 2%

O=C(/C=C/c1ncc[nH]1)c1ccc(OC2CCCCO2)cc1 (configuration not stated)
Activity [9]: 45.1% | Activity [10]: 54.9% | Activity [4]: 9.9% | Activity [5]: 15.2% | Activity [6]: Active | Activity [11]: Active | Activity [8]: 7%

COc1ccc(C(=O)/C=C/c2ncc[nH]2)cc1OC
Activity [9]: 46.3% | Activity [10]: 53.7% | Activity [1]: 9% | Activity [2]: 80% | Activity [3]: 20% | Activity [4]: 6.5% | Activity [5]: 6.5% | Activity [6]: Active | Activity [7]: Active | Activity [8]: 5%

COc1ccc(C(=O)/C=C/c2ncc[nH]2)cc1
Activity [9]: 23% | Activity [10]: 77% | Activity [1]: 11% | Activity [2]: 63% | Activity [3]: 37% | Activity [4]: 8.2% | Activity [5]: 11.8% | Activity [6]: Active | Activity [11]: Active | Activity [8]: 9% | Activity [12]: Non-Toxic | Activity [13]: Toxic

O=C(/C=C/c1ncc[nH]1)c1ccccc1
Activity [9]: 80.4% | Activity [10]: 19.6% | Activity [1]: 10% | Activity [2]: 79% | Activity [3]: 21% | Activity [4]: 7% | Activity [5]: 11.3% | Activity [6]: Active | Activity [11]: Active | Activity [8]: 7%
